From PubChem BioAssay
STAT1 blocker: STAT1 signaling inhibitors, primary screen, cell-based, HTS, luciferase reporter. NIH 3T3 STAT1-luciferase reporter, IFN-gamma, luminescence. inhibition, % at 5.5 µM. 0.35% of 200,000 active;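 active = inhibition above a set limit, the mean inhibition across all tested compounds plus 3 SD, cut at about 34% in these data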;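 note: 0% = IFN-gamma with DMSO and 100% = IFN-gamma with 300 µM nifuroxazide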
STAT3 inh: IL-6 driven STAT3 reporter inhibitors, primary screen, U3A cells, luciferase, luminescence, MLSCN library. inhibition, % at 5.5 µM. IL-6 STAT3-luciferase reporter; host cell line lacks STAT1. 0.89% of 190,000 active;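 active = inhibition above the mean inhibition across all screened compounds plus 3 SD, cut at about 44% in these data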;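 note: 0% = DMSO only wells and 100% = 100 µM nifuroxazide control wells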
TRAIL sens C8: viability loss with TRAIL in NB7+C8 cells, primary screen, TRAIL sensitizer project, cell-based, ATPlite luminescence | inhibition (viability loss, TRAIL sensitization), % at 10 µM | 1% of 360,000 active | AID 624354, 2012;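 active = compounds causing at least 50% loss of cell viability in the single-dose screen, relative to plate controls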
PPC-1+TRAIL kill: compounds killing PPC-1 cancer cells with TRAIL present, primary screen, TRAIL potentiator project, ATPLite luminescence, uHTS; PPC-1 cells + TRAIL, ATPLite viability luminescence; cell killing (% activity), % at 4 µM or 5 µM; 0.41% of 220,000 active;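 active = cell killing above 50% in the first pass at 4 µM, then a duplicate retest at 5 µM averaging 50% or more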;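 note: plate controls were cells with TRAIL plus DMSO for no effect and medium-only wells lacking cells for full effect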
STAT3 activator: IL-6 driven STAT3 reporter potentiators, primary screen, U3A cells, luciferase, luminescence, MLSCN library; 0.91% of 190,000 active; AID 871, 2007; IL-6 STAT3-luciferase reporter; 100% = signal with IL-6 EC80 alone; activation (% of control), % at 5.6 µM;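 active = activation above the screen-wide mean of compound activation plus 3 SD, cut at about 130% in these data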;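 note: 0% = background luminescence of wells with medium and substrate only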
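Material: STAT1-lacking human U3A cells, STAT3 luciferase reporter | Benchmarks: IL-6-only wells as 100% reference | Probe or stimulus: IL-6 (33 ng/mL) | Timing: Compound 1 h, then IL-6 6 h at 37 °C | Detection: Luminescence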
PPC-1 tox: cytotoxicity in PPC-1 cells, confirmation, cytotoxicity control for TRAIL apoptosis potentiator project, cell-based, ATP content luminescence | shares compounds with PPC-1+TRAIL kill | cytotoxicity, % at 5 µM | PPC-1 viability, ATPlite luminescence, overnight | 50% of 1,200 active;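 active = reconfirmed compounds whose average cytotoxicity reaches 50% or more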;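 note: 0% = DMSO-treated cells and 100% = wells holding medium but no cells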
* marks the source's active call; other numbers are inactive results; · = no result given. Most compounds without a hit are left out; they make up all but 1.8% or so of the library.

SMILES	STAT1 blocker	STAT3 inh	TRAIL sens C8	PPC-1+TRAIL kill	STAT3 activator	PPC-1 tox
Cc1ccc(OCC(=O)Nc2ccc3c4c(cccc24)CC3)c(C)c1	1	11	7	16	93	·
O=C(CSc1ccc(Cl)cc1)N1CCOCC1	-16	-2	-4	1	105	5
O=C(/C=C1\C(=O)Nc2ccccc21)/C=C1\C(=O)Nc2ccccc21	·	·	5	16	·	·
O=C(NCc1ccccn1)C(=O)Nc1cc2c3c(c1)CC(=O)N3CCC2	·	·	-15	·	·	·
COC(=O)c1ccc2nc(-c3ccc4c(c3)OCO4)cn2c1	66*	89*	70*	63*	25	63*
CCCCCCCCCCCCCCCCn1cc[n+](CC(C)=O)c1	22	9	34	26	98	15
Cc1ccc(NC2=C/C(=N\S(=O)(=O)c3cccs3)c3ccccc3C2=O)c(C)c1	33	-7	96*	52*	109	54*
CCN(CC)c1ncnc2c1ncn2[C@H]1CN(Cc2cc(OC)c(OC)c(OC)c2)C[C@@H](CO)O1	·	·	-11	·	·	·
COCCn1nnnc1C(c1cc2ccc(OC)cc2[nH]c1=O)N1CCN(C2CCCCC2)CC1 (stereo not given)	-3	-1	2	-20	101	0
Fc1ccccc1-c1ccc(/C=N/Nc2nc3ccccc3[nH]2)o1	-9	-34	79*	80*	126	78*
CC1(C(=O)NS(=O)(=O)c2cccc(F)c2)CCN1C(=O)CC1CCCCC1 (stereo not given)	·	·	-8	·	·	·
COC(=O)C(Sc1nc(C)cc(C)c1C#N)c1ccccc1 (stereo not given)	1	17	-20	-3	94	·
COc1ccc(-c2c(Sc3ccccc3)c3cc(-c4ccc5c(c4)OCO5)ccc3n2C)cc1	·	·	2	·	·	·
CCCCCCCCCCn1c2c(c(=N)c3c1CCC3)CCC2	25	78*	79*	56*	38	54*
Cc1cccc(-c2cc(N)n(-c3ccccc3)n2)c1	-83	8	24	28	100	27
O=C(c1cc(C2CCCCN2S(=O)(=O)Cc2ccccc2)on1)N1CCOCC1 (stereo not given)	·	·	-1	·	·	·
CCc1c(C2(O)CCCCC2)[nH]c2cnccc12	·	·	-3	·	·	·
O=C(N/N=C/c1ccccc1[N+](=O)[O-])c1ccc2c(c1)OCCO2	·	·	93*	93*	·	93*
COc1cc(N)ccc1NC(=O)c1cccs1	-9	12	1	-1	93	4
CCc1ccn2cc(-c3ccc4c(c3)OCO4)nc2c1	·	·	92*	92*	·	91*
CCC(=O)N1CCc2cc(S(=O)(=O)N3CCc4ccccc43)ccc21	3	32	12	-3	77	-3
CCOc1ccc(CNCCN2CCCC2)cc1	·	·	3	·	·	·
Cn1c(=N)n(CC(=O)c2ccc(Br)cc2)c2ccccc21	·	·	35	·	·	·
Cc1ccccc1C(=O)Nc1ccc2c(c1)OCO2	-7	42	41	48	69	52*
Cc1cn2nc(N)c3ccccc3c2n1	0	6	17	18	101	·
SMILES	STAT1 blocker	STAT3 inh	TRAIL sens C8	PPC-1+TRAIL kill	STAT3 activator	PPC-1 tox
C=CCSc1nnc(NC(=O)c2ccc3c(c2)OCCO3)s1	·	·	31	·	·	·
O=C(NNC(=O)C12CC3CC(CC(O)(C3)C1)C2)c1csc(N2CCOCC2)n1	·	·	0	·	·	·
CCC(C)(O)c1cnc(CC(C)C)c(=O)n1O (stereo not given)	·	·	-3	·	·	·
C/C(=N\NC(=O)c1ccc2c(c1)OCCO2)c1ccccc1	·	·	48	65*	·	64*
Fc1cccc(Cc2c(-c3ccccc3)nc3c(Cl)cc(C(F)(F)F)cn23)c1	·	·	10	·	·	·
CCCS(=O)(=O)c1ncc(Cl)c(C(=O)Nc2ccc(S(=O)(=O)Nc3ncccn3)cc2)n1	·	·	-2	·	·	·
CCCn1c2c(c(O)c(C(=O)Nc3ccccn3)c1=O)CCCC2	·	·	·	6	·	·
